Tests used:
[1] = target: PRC2 (Homo sapiens, UniProt Q15910); assay: Differential scanning fluorimetry binding assay; details: 750 nM PRC2, 20 μM compound, 200 μM activating peptide; mean ± SEM, N = 3
Procedure, shortened: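 In-house pentameric PRC2 was mixed with test compound, H3K27me3 activator peptide and 4× thermal-shift dye in 50 mM Hepes pH 7.4, 100 mM NaCl, 1 mM TCEP, 0.2% DMSO. The mix was equilibrated 90 min at RT, then melted from 25 °C to 95 °C at 0.05 °C/s in a real-time PCR instrument. Tm was taken from the first-derivative peak and from a Boltzmann fit. ΔTm is compound minus DMSO control.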

[2] = system: H3K27me3 levels in KARPAS-422 tumors; assay: Tumor pharmacodynamic assay; assay type: in vivo, mice; details: Day 12
[3] = Plasma protein binding; assay type: in vitro ADME

PRC2, sequence (Q15910 whole entry): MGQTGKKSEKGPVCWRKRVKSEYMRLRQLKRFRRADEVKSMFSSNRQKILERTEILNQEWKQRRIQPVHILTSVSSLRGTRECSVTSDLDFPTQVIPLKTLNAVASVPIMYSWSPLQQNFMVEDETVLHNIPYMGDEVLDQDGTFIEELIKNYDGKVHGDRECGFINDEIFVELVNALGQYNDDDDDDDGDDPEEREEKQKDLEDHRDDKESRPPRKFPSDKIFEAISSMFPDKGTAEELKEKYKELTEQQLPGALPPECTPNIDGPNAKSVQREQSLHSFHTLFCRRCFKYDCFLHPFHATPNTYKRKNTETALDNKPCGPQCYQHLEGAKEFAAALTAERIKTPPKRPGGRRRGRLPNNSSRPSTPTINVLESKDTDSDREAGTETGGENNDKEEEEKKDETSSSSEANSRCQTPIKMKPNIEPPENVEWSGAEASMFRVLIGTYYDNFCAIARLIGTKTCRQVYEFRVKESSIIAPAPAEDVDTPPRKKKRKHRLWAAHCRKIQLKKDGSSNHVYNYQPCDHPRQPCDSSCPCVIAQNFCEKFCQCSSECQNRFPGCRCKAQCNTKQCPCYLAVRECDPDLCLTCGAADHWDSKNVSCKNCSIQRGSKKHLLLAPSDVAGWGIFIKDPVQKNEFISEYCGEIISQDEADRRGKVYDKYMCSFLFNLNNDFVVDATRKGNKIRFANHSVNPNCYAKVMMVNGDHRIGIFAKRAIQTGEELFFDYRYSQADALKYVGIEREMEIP
PRC2, sequence (O75530 whole entry partner): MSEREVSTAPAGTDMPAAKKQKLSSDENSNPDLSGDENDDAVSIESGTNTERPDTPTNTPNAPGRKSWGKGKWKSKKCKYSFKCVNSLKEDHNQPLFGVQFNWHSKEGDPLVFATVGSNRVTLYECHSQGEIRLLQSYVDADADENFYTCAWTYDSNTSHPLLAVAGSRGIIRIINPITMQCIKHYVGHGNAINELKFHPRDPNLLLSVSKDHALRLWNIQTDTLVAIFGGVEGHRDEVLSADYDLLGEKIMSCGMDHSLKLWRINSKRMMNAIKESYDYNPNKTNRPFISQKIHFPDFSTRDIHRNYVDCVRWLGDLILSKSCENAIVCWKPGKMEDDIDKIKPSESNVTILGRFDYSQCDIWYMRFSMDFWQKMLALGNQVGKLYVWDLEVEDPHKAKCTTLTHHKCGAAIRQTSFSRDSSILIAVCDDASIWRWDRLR
PRC2, sequence (Q15022 whole entry partner): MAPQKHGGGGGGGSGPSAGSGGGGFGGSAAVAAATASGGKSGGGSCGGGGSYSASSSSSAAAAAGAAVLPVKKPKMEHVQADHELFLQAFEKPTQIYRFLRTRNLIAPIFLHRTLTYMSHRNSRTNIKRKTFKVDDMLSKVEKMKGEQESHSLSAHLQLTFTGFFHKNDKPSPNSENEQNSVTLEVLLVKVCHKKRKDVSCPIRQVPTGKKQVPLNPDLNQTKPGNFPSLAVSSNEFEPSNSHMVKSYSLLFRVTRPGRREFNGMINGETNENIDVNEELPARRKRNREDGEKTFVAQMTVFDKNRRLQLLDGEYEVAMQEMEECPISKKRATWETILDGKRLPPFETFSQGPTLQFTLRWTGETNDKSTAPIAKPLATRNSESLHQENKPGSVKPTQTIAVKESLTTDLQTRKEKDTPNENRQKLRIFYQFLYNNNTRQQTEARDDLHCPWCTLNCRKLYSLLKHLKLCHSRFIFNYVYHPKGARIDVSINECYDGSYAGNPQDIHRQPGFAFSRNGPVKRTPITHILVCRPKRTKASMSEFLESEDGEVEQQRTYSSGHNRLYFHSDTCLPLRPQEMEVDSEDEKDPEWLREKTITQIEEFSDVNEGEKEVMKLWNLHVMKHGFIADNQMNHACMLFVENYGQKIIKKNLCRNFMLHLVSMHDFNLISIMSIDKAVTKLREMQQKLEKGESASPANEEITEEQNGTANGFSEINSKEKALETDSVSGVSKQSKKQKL
PRC2, sequence (Q16576 whole entry partner): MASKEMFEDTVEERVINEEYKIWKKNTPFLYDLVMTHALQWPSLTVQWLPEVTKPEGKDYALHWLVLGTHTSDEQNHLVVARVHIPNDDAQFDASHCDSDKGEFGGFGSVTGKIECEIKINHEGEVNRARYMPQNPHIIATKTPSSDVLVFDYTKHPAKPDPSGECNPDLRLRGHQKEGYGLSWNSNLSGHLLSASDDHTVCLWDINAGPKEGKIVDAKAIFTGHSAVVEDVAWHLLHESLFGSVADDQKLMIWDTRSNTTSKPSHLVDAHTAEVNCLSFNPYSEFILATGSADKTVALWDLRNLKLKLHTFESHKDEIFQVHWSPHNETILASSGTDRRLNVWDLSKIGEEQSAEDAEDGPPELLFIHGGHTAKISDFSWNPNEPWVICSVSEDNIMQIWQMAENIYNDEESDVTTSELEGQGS
PRC2, sequence (Q09028 whole entry partner): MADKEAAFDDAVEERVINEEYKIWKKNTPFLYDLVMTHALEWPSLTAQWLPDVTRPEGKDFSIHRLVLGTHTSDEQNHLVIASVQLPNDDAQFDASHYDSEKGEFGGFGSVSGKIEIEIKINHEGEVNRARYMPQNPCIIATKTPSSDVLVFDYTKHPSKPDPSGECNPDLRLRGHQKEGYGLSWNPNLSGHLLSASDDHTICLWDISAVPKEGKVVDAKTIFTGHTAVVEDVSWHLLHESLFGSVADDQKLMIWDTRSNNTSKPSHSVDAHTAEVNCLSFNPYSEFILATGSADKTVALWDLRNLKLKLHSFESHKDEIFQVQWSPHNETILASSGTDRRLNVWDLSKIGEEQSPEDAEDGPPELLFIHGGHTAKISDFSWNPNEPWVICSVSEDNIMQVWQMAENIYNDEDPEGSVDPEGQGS

## COc1cc(C)[nH]c(=O)c1CNC(=O)c1c(C)n([C@H](C)C2CCN(CC(F)(F)F)CC2)c2ccccc12 [CPI-1205, (R)-N-((4-Methoxy-6-methyl-2-oxo-1,2-dihydropyridin-3-yl)methyl)-2-methyl-1-(1-(1-(2,2,2-trifluoroethyl)piperidin-4-yl)ethyl)-1H-indole-3-carboxamide]
[1]
  ΔTmD (first derivative melting peak): 11.54 ± 0.05 °C

## CCN(c1cc(-c2ccc(CN3CCOCC3)cc2)cc(C(=O)NCc2c(C)cc(C)[nH]c2=O)c1C)C1CCOCC1 [Tazemetostat]
[2]; 25 mg/kg QD PO
  reduction in H3K27me3 levels in tumors: no statistically significant reduction
[2]; 160 mg/kg BID PO
  H3K27me3 levels in tumors: significant loss of H3K27me3 levels
[3]
  fraction unbound: 0.009
25 mg/kg QD PO, 1 h postdose on Day 12
  total plasma levels: 6100 ng/mL
female, CB-17 SCID, mouse, in vivo
  total concentration in tumors: 730 ng/g
